Source: PubChem
An excerpt weighted towards active compounds, which were near 2.5% of everything screened.
UHRF1 binding: human UHRF1 methylated DNA binding inhibitors; Q96T88; inhibition, % at 4.4 µM; UHRF1 binding to methylated oligo, TR-FRET; actives 0.75% (n = 370,000); AID 687016; in the data active = inhibition above about 21%;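 also: UHRF1 SRA domain binding a hemimethylated CpG hairpin DNA probe; 0% = median of test compound wells and 100% = reference inhibitor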
Arrestin-AP2 inh: inhibitors of human beta-arrestin and AP2 interaction. inhibition, % at 10 µM. FITC-arrestin peptide / GST-AP2 beads, flow cytometry; AP2 beta2 appendage carries R879A mutation. AID 504490. actives 0.31% (n = 340,000);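 active = inhibition above a set limit, near 3 SD of compounds lacking own fluorescence, cut at about 54% in these data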;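 also: plate controls were DMSO wells for no effect and 5 µM unlabelled arrestin peptide for full effect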
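Material – GST-tagged AP2 beta2-adaptin appendage (R879A) on 4 µm glutathione beads · Probe or stimulus – fluorescein-tagged arrestin peptide at 50 nM final · Timing – 12 min plus 1 h, RT · Detection – bead flow cytometry, FITC channel · Read-out basis – inhibition as reduced fluorescein signal on beads, percent · Medium – PBS plus Tween 20 (0.05%) and BSA (0.1%)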
MBD2 DNA inh: MBD2-methylated oligo binding inhibition; AID 686964; TR-FRET, MBD2 binding to methylated oligonucleotide; actives 0.31% (n = 370,000); inhibition, % at 4.4 µM; in the data active = inhibition above about 13%
Rin1-Abl PPI inh: inhibitors of human Rin1-Abl protein interaction; actives 0.4% (n = 360,000); P00519+Q13671; inhibition, % at 7.35 µM; TR-FRET Rin1/Abl binding, biochemical; in the data active = inhibition above about 5%, passing the limit was not always enough
Target sequence (P00519 whole entry, looked up): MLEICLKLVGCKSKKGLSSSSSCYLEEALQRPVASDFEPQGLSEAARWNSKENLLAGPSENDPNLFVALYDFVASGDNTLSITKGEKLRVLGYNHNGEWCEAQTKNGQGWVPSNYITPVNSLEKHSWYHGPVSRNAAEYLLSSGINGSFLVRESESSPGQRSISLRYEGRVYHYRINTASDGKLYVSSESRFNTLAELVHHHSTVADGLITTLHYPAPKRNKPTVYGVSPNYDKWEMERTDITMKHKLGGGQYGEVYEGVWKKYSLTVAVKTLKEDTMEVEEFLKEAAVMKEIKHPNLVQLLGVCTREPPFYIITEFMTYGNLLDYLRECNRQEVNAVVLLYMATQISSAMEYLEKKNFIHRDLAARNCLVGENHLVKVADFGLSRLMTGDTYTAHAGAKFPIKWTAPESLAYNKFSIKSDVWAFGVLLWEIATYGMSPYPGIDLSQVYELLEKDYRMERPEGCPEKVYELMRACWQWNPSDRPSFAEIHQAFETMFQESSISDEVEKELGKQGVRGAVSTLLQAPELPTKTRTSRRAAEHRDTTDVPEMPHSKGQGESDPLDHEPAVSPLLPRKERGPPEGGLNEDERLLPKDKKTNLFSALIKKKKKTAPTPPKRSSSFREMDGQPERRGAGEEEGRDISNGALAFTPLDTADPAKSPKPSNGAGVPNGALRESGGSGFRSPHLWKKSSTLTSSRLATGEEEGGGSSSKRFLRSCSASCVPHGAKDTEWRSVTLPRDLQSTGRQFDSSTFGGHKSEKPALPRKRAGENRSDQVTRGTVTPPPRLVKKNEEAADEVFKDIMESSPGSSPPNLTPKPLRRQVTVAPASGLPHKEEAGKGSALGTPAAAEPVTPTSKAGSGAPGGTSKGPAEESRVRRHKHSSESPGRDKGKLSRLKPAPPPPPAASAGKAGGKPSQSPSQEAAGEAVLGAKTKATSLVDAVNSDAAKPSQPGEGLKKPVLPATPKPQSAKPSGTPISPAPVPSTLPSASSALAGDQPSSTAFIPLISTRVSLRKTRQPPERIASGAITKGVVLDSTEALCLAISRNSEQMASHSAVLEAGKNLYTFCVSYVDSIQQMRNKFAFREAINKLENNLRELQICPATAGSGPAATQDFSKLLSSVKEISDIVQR
Target sequence (Q13671 whole entry, looked up): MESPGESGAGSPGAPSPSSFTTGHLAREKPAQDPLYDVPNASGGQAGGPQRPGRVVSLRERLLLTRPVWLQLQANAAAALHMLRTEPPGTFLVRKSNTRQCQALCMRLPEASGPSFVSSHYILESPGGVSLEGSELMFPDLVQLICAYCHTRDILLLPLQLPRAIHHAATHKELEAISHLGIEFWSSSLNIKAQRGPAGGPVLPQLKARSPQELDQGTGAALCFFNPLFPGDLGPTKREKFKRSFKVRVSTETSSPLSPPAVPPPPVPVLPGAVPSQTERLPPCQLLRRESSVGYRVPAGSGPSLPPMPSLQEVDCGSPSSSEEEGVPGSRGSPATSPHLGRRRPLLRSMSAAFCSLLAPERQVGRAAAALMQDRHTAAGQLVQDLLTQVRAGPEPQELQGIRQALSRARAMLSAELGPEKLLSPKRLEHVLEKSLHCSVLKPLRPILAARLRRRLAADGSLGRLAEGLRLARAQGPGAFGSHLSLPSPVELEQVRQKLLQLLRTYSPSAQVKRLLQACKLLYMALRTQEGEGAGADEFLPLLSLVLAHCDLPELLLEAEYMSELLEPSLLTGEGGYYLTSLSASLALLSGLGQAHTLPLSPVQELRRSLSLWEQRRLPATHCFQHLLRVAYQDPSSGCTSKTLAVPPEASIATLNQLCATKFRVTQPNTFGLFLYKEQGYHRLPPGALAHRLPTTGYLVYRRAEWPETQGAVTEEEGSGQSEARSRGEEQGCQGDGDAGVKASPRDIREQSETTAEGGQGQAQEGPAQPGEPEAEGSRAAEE
Beta2AR agonist: activates human beta-2 adrenergic receptor causing internalization; Am2.2-beta2AR cells, FAP receptor internalization, flow cytometry; response, % (concentration not given with the values); actives 0.43% (n = 340,000); P07550;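 active = response above a set limit, near 3 SD of response in nonfluorescent compounds, cut at about 42% in these data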
ABHD5-PLIN5 inh: blocks binding of human ABHD5 to perilipin-5; AID 602281; inhibition, % at 4 µM; Split G. princeps luciferase complementation, luminescence, 4 h; Q00G26+Q8WTS1; actives 0.78% (n = 360,000);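 active = inhibition above the mean inhibition across every tested compound plus 3 SD, cut at about 22% in these data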;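 also: 0% = DMSO only wells and the 100% control is not disclosed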
* hit, by the source's call.

Screening C[C@@H]1/C=C/CC(=O)N[C@H](c2cccc(Br)c2)[C@H](C)/C=C/CC(=O)N[C@@H]1c1cccc(Br)c1 returned UHRF1 binding -1.3 and MBD2 DNA inh -9.3.
C=CCOC(=O)N1CCN(C(=O)c2ccc3nc(C)n(C4CCCC4)c3c2)CC1 was read as UHRF1 binding 1.9 and MBD2 DNA inh -3.1.
For COc1cccc(-n2nnnc2S(C)(=O)=O)c1 the results were Arrestin-AP2 inh -3.8, Rin1-Abl PPI inh -0.3, Beta2AR agonist 32.4 and ABHD5-PLIN5 inh 67.8*.
For COC(=O)[C@]12C[C@H](CC(=O)N3CCN(C(=O)C4CC4)CC3)C(=O)N(Cc3cccc4ccccc34)C1=C[C@H](C1CCCC1)O[C@@H]2C the results were UHRF1 binding -0.1 and MBD2 DNA inh -5.2.
For CCOc1nc(Nc2ccc(OC)c(Cl)c2)nc(OCC)n1 the results were UHRF1 binding 36.2*, Arrestin-AP2 inh 1.4, MBD2 DNA inh 3.2, Rin1-Abl PPI inh -1.1, Beta2AR agonist 1.3 and ABHD5-PLIN5 inh -1.1.
For O=C(NC1CCCCC1)c1ccc(-c2ccccc2F)o1 the results were UHRF1 binding 1.1, Arrestin-AP2 inh 50.5, MBD2 DNA inh -5.4, Rin1-Abl PPI inh 2.1, Beta2AR agonist 3.8 and ABHD5-PLIN5 inh 22.7*.
For O=C(CSc1nnc(SCc2cccc3ccccc23)s1)c1ccc(F)cc1 the results were UHRF1 binding -2.7 and MBD2 DNA inh -3.9.
Cc1ccc(-c2noc(COc3ccccc3C)n2)cc1 was read as UHRF1 binding 2.2, Arrestin-AP2 inh -12.8, MBD2 DNA inh -2.2, Rin1-Abl PPI inh 1.4, Beta2AR agonist -3.5 and ABHD5-PLIN5 inh -5.2.
`Cc1ccc(-n2c(SCC(=O)Nc3cccc4ccccc34)nnc2-c2cnccn2)cc1` gave UHRF1 binding -2.4 and MBD2 DNA inh -0.6.
O=Cc1ccc2noc(-c3ccc(F)cc3)c2c1 was read as UHRF1 binding -4.9, Arrestin-AP2 inh 4.5, MBD2 DNA inh 0.1, Rin1-Abl PPI inh -0.1, Beta2AR agonist 46.1* and ABHD5-PLIN5 inh 10.2.
For CCCCNC(=O)C1CCCN1C(=O)Nc1cc(C)cc(C)c1 (centres undefined) the results were UHRF1 binding -1.9 and MBD2 DNA inh -0.6.
Screening CCOc1ccc(CCN2C(=O)C(=O)N([C@@H](CC(C)C)CN3CCC[C@H]3CN3C(=O)C(=O)NC[C@@H]3Cc3ccc(O)cc3)C[C@@H]2Cc2ccccc2)cc1 returned UHRF1 binding 1.3, MBD2 DNA inh -8.0 and ABHD5-PLIN5 inh 2.7.
For C[C@H](CO)N1C[C@H](C)[C@@H](CN(C)Cc2ccc3c(c2)OCO3)Oc2c(NS(=O)(=O)c3cn(C)cn3)cccc2C1=O the results were UHRF1 binding -1.6, Arrestin-AP2 inh -1.2, MBD2 DNA inh 0.4, Rin1-Abl PPI inh 0.6, Beta2AR agonist -9.2 and ABHD5-PLIN5 inh -3.5.
`CC(=O)OCCNc1cc(SC(C)C)c2nonc2c1[N+](=O)[O-]` gave UHRF1 binding -3.0, Arrestin-AP2 inh 24.0, MBD2 DNA inh -4.0, Rin1-Abl PPI inh -5.8, Beta2AR agonist -7.7 and ABHD5-PLIN5 inh -8.6.
Screening CSCCC1NC(=O)N(C(C)C(=O)Nc2cc(Cl)cc(Cl)c2)C1=O (centres undefined) returned UHRF1 binding 23.9*, Arrestin-AP2 inh 9.6, MBD2 DNA inh 5.5, Rin1-Abl PPI inh 3.8, Beta2AR agonist -1.1 and ABHD5-PLIN5 inh 0.1.
`CC(=O)c1cc(C)c(OCc2cn(CC(=O)c3ccc(O)cc3)nn2)c(C)c1` gave UHRF1 binding 20.8*, Arrestin-AP2 inh 5.8, MBD2 DNA inh 8.5, Rin1-Abl PPI inh 0.4, Beta2AR agonist -0.8 and ABHD5-PLIN5 inh 15.7.
Screening O=C(O)c1cc(O)c2c(c1)[C@@H]([C@H]1c3cc(C(=O)O)cc(O)c3C(=O)c3c(O[C@@H]4O[C@H](CO)[C@@H](O)[C@H](O)[C@H]4O)cccc31)c1cccc(OC3O[C@H](CO)[C@@H](O)[C@H](O)[C@H]3O)c1C2=O (some centres undefined) returned UHRF1 binding 79.8*, Arrestin-AP2 inh 10.7, MBD2 DNA inh 38.1*, Rin1-Abl PPI inh 8.3, Beta2AR agonist 23.3 and ABHD5-PLIN5 inh -2.8.
`c1ccc(CNc2nc(NCc3ccccc3)c3ccccc3n2)cc1` gave Arrestin-AP2 inh 6.4, Rin1-Abl PPI inh 0.6, Beta2AR agonist 72.0* and ABHD5-PLIN5 inh 11.3.
O=C(N/N=C/c1cc2c(cc1Cl)OCO2)c1cccc(Br)c1 was read as UHRF1 binding 38.9*, Arrestin-AP2 inh 23.5, MBD2 DNA inh 2.0, Rin1-Abl PPI inh -2.0, Beta2AR agonist 0.8 and ABHD5-PLIN5 inh 5.5.
`O=C1CC(c2ccccc2)CC(=O)C1=CN1CCCC1` (centres undefined) gave UHRF1 binding 67.7*, Arrestin-AP2 inh 13.8, MBD2 DNA inh 2.3, Rin1-Abl PPI inh -0.1, Beta2AR agonist 5.8 and ABHD5-PLIN5 inh 5.7.
CC1(C(=O)NCc2ccccc2)Cc2c(-c3ccccc3)ccnc2O1 (centres undefined) was read as UHRF1 binding 66.1*, MBD2 DNA inh 0.9, Rin1-Abl PPI inh -0.8 and ABHD5-PLIN5 inh 1.8.
CCn1c(NC(=O)C(C)C)c(-c2ccccc2)c(=O)c2ccccc21 was read as UHRF1 binding 46.7*, Arrestin-AP2 inh 25.6, MBD2 DNA inh 5.0, Rin1-Abl PPI inh 0.4, Beta2AR agonist -2.8 and ABHD5-PLIN5 inh 6.2.
`CN1CCN(C(=O)C2CCN(S(=O)(=O)c3cnc[nH]3)CC2)CC1` gave UHRF1 binding 1.4, Arrestin-AP2 inh 1.7, MBD2 DNA inh 1.1, Rin1-Abl PPI inh -0.6, Beta2AR agonist 2.3 and ABHD5-PLIN5 inh 0.7.
Screening CC(=O)Nc1ccc(C(CCCc2ccccc2)C2=CCCCC2)cc1 (centres undefined) returned UHRF1 binding -3.8 and MBD2 DNA inh -1.7.
`CCCOc1cccc(C(=O)NCCCNC(=O)c2ccccn2)c1` gave UHRF1 binding 48.4*, Arrestin-AP2 inh 39.1, MBD2 DNA inh -0.1, Rin1-Abl PPI inh 2.1, Beta2AR agonist -6.7 and ABHD5-PLIN5 inh 7.5.
Screening CCn1c(SCC(=O)c2ccc(-c3ccccc3)cc2)nnc1-c1ccc(C(C)(C)C)cc1 returned UHRF1 binding 4.0 and MBD2 DNA inh -2.9.
Screening Cc1cccc(N2C(S)=C(C#N)C(=O)NC23CCCCC3)c1 returned UHRF1 binding -1.1, Arrestin-AP2 inh 9.5, MBD2 DNA inh -0.9, Rin1-Abl PPI inh -0.2, Beta2AR agonist 5.0 and ABHD5-PLIN5 inh -5.8.
`CC(C)(C)c1ccc(/C=C/C(=O)Nc2ccncc2)cc1` gave UHRF1 binding 2.7, Arrestin-AP2 inh 0.4, MBD2 DNA inh 4.5, Rin1-Abl PPI inh 0.4, Beta2AR agonist 9.8 and ABHD5-PLIN5 inh -7.5.
`C[n+]1c(-c2ccc(C=NNC(=O)c3ccc(C(=O)NN=Cc4ccc(-c5cn6ccccc6[n+]5C)cc4)cc3)cc2)cn2ccccc21` gave UHRF1 binding 37.4*, Arrestin-AP2 inh -4.3, MBD2 DNA inh 22.9* and Beta2AR agonist -16.4.
